Reference: ChEMBL document CHEMBL2021854, “2-Aminopyrimidine based 4-aminoquinoline anti-plasmodial agents. Synthesis, biological activity, structure-activity relationship and mode of action studies” (Eur J Med Chem, 2012)

Legend:
Plasmodium falciparum [1] = test: Antiplasmodial activity chloroquine-sensitive Plasmodium falciparum 3D7 infected in human A+ erythrocytes assessed as inhibition of [3H]-hypoxanthine incorporation after 24 hrs by scintillation counting; assay type: functional, organism-based
Plasmodium falciparum [2] = test: Antiplasmodial activity chloroquine-resistant Plasmodium falciparum K1 infected in human A+ erythrocytes assessed as inhibition of [3H]-hypoxanthine incorporation after 24 hrs by scintillation counting; assay type: functional, organism-based
Plasmodium falciparum [3] = test: Resistant factor, ratio of IC50 for chloroquine-resistant Plasmodium falciparum K1 to IC50 for chloroquine-sensitive Plasmodium falciparum 3D7; assay type: functional
How it was run: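 Resistance factor computed as IC50 against K1 divided by IC50 against 3D7, both from the [3H]hypoxanthine incorporation assay.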

MDCK = test: Cytotoxicity against MDCK cells assessed as cell viability by colorimetric formazan-based MTS assay; design: species or system Canis lupus familiaris; conditions: dog, mdck
How it was run: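 Cytotoxicity on MDCK cells; 50% cytotoxic concentration from cell viability measured by colorimetric formazan-based MTS assay.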

[4] = Cytotoxicity against MDCK cells assessed as minimum compound concentration required to causes microscopically detectable alteration of normal cell morphology; assay type: cell-based, Canis lupus familiaris; conditions: dog
How it was run: (§1)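 Confluent, non-proliferating cell cultures were exposed to the compounds. The endpoint was the minimum concentration producing a microscopically detectable alteration of normal cell morphology.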

[5] = Selectivity index, ratio of CC50 for MDCK cells to IC50 for chloroquine-resistant Plasmodium falciparum K1; assay type: functional
How it was run: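 Selectivity index computed as MTS-based CC50 on MDCK cells divided by IC50 against P. falciparum K1.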

[6] = Cytotoxicity against african green monkey Vero cells assessed as minimum compound concentration required to causes microscopically detectable alteration of normal cell morphology; assay type: cell-based; conditions: chlorocebus sabaeus; how it was run: as §1
Human respirovirus 3 = test: Antiviral activity against Parainfluenza-3 virus infected in african green monkey Vero cells assessed as inhibition of virus-induced cytopathogenicity after 4 days; assay type: functional, organism-based; conditions: Human respirovirus 3, Vero, 96 h
How it was run: (§2)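 Confluent HEL, Vero or HeLa monolayers were inoculated with 100 CCID50 of virus in the presence of varying concentrations of compound. Cytopathicity was scored when it reached completion in untreated, virus-infected control cultures.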

[7] = tested on: Mammalian orthoreovirus 1; test: Antiviral activity against Reovirus-1 infected in african green monkey Vero cells assessed as inhibition of virus-induced cytopathogenicity after 4 days; assay type: functional, organism-based; conditions: Mammalian orthoreovirus 1, Vero, 96 h; how it was run: as §2
Sindbis virus = test: Antiviral activity against Sindbis virus infected in african green monkey Vero cells assessed as inhibition of virus-induced cytopathogenicity after 4 days; assay type: functional, organism-based; conditions: 96 h; how it was run: as §2
Coxsackievirus B4 [8] = test: Antiviral activity against Coxsackie virus B4 infected in african green monkey Vero cells assessed as inhibition of virus-induced cytopathogenicity after 4 days; assay type: functional, organism-based; conditions: Enterovirus B, 96 h; how it was run: as §2
Punta Toro virus = test: Antiviral activity against Punta Toro virus infected in african green monkey Vero cells assessed as inhibition of virus-induced cytopathogenicity after 4 days; assay type: functional, organism-based; conditions: 96 h; how it was run: as §2
Human alphaherpesvirus 1 [9] = test: Antiviral activity against HSV1 KOS infected in HEL cells assessed as inhibition of virus-induced cytopathogenicity after 4 days; assay type: functional, organism-based; conditions: Human alphaherpesvirus 1, KOS, 96 h
How it was run: (§3)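 Confluent HEL or HeLa monolayers infected with 100 CCID50 of virus in the presence of varying compound concentrations.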

Human alphaherpesvirus 2 = test: Antiviral activity against HSV2 G infected in HEL cells assessed as inhibition of virus-induced cytopathogenicity after 4 days; assay type: functional, organism-based; conditions: Human alphaherpesvirus 2, strain G, 96 h; how it was run: as §2
[10] = tested on: Vesicular stomatitis virus; test: Antiviral activity against Vesicular stomatitis virus infected in HEL cells assessed as inhibition of virus-induced cytopathogenicity after 4 days; assay type: functional, organism-based; conditions: 96 h; how it was run: as §3
Human alphaherpesvirus 1 [11] = test: Antiviral activity against thymidine kinase-deficient acyclovir-resistant HSV1 KOS infected in HEL cells assessed as inhibition of virus-induced cytopathogenicity after 4 days; assay type: functional, organism-based; conditions: Human alphaherpesvirus 1, KOS, 96 h; how it was run: as §3
[12] = Cytotoxicity against human HEL cells assessed as minimum compound concentration required to causes microscopically detectable alteration of normal cell morphology; assay type: cell-based; how it was run: as §1
[13] = Cytotoxicity against human HeLa cells assessed as minimum compound concentration required to causes microscopically detectable alteration of normal cell morphology; assay type: cell-based; how it was run: as §1
[14] = tested on: Vesicular stomatitis virus; test: Antiviral activity against Vesicular stomatitis virus infected in HeLa cells assessed as inhibition of virus-induced cytopathogenicity after 4 days; assay type: functional, organism-based; conditions: 96 h; how it was run: as §3
Coxsackievirus B4 [15] = test: Antiviral activity against Coxsackie virus B4 infected in human HeLa cells assessed as inhibition of virus-induced cytopathogenicity after 4 days; assay type: functional, organism-based; conditions: Enterovirus B, 96 h; how it was run: as §2
[16] = tested on: Respiratory syncytial virus; test: Antiviral activity against Respiratory syncytial virus infected in human HeLa cells assessed as inhibition of virus-induced cytopathogenicity after 4 days; assay type: functional, organism-based; conditions: 96 h; how it was run: as §2
Influenza A virus [17] = test: Antiviral activity against Influenza A virus H1N1 infected in MDCK cells assessed as reduction visual scoring of virus-induced cytopathogenicity after 4 days; assay type: functional, organism-based; conditions: 96 h
How it was run: (§4)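 MDCK monolayers infected with 100 CCID50 of influenza A (H1N1 or H3N2) or influenza B, with varying compound concentrations. Cytopathicity read when untreated infected controls reached complete CPE.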

Influenza A virus [18] = test: Antiviral activity against Influenza A virus H3N2 infected in MDCK cells assessed as reduction visual scoring of virus-induced cytopathogenicity after 4 days; assay type: functional, organism-based; conditions: 96 h; how it was run: as §4
Influenza B virus [19] = test: Antiviral activity against Influenza B virus infected in MDCK cells assessed as reduction visual scoring of virus-induced cytopathogenicity after 4 days; assay type: functional, organism-based; conditions: 96 h; how it was run: as §4
Influenza A virus [20] = test: Antiviral activity against Influenza A virus H1N1 infected in MDCK cells assessed as inhibition of virus-induced cytopathogenicity after 4 days by colorimetric formazan-based MTS assay; assay type: functional, organism-based; conditions: 96 h
Influenza A virus [21] = test: Antiviral activity against Influenza A virus H3N2 infected in MDCK cells assessed as inhibition of virus-induced cytopathogenicity after 4 days by colorimetric formazan-based MTS assay; assay type: functional, organism-based; conditions: 96 h
Influenza B virus [22] = test: Antiviral activity against Influenza B virus infected in MDCK cells assessed as inhibition of virus-induced cytopathogenicity after 4 days by colorimetric formazan-based MTS assay; assay type: functional, organism-based; conditions: 96 h
Human betaherpesvirus 5 [23] = test: Antiviral activity against Cytomegalovirus AD-169 infected in HEL cells assessed as inhibition of virus plaque formation after 4 days; assay type: functional, organism-based; conditions: Human betaherpesvirus 5, AD169, HEL, 96 h
Human betaherpesvirus 5 [24] = test: Antiviral activity against Human cytomegalovirus Davis infected in HEL cells assessed as inhibition of virus plaque formation after 4 days; assay type: functional, organism-based; conditions: Human betaherpesvirus 5, Davis, 96 h
HeLa = test: Cytotoxicity against human HeLa cells assessed as cell viability by colorimetric formazan-based MTS assay
Human alphaherpesvirus 3 [25] = test: Antiviral activity against […] expressing thymidine kinase infected in HEL cells assessed as reduction of virus plaque formation after 4 days; assay type: functional, cell-based; conditions: Human alphaherpesvirus 3, strain Oka vaccine, 96 h
Human alphaherpesvirus 3 [26] = test: Antiviral activity against thymidine kinase-deficient […] infected in HEL cells assessed as reduction of virus plaque formation after 4 days; assay type: functional, organism-based; conditions: Human alphaherpesvirus 3, 07-1, HEL, 96 h
[27] = Cytotoxicity against cat CRFK cells assessed as cell viability by colorimetric formazan-based MTS assay; design: species or system Felis catus; conditions: crfk
[28] = tested on: Feline infectious peritonitis virus; test: Antiviral activity against FIPV infected in cat CRFK cells assessed as inhibition of virus-induced cytopathic effect after 4 days by colorimetric formazan-based MTS assay; assay type: functional, cell-based; conditions: Alphacoronavirus 1, CRFK, 96 h
Felid alphaherpesvirus 1 = test: Antiviral activity against Feline herpesvirus infected in cat CRFK cells assessed as inhibition of virus-induced cytopathic effect after 4 days by colorimetric formazan-based MTS assay; assay type: functional, organism-based; conditions: Felid alphaherpesvirus 1, CRFK, 96 h
[29] = tested on: Human immunodeficiency virus 1; test: Antiviral activity against HIV1 infected in human CEM cells assessed as inhibition of virus-induced cytopathic effect after 4 days; assay type: functional, organism-based; conditions: Human immunodeficiency virus 1, CCRF-CEM, 96 h
How it was run: (§5)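 CEM T-lymphocytes (~3 × 10^5 cells/ml) were infected with HIV-1 IIIB or HIV-2 ROD at ~100 CCID50, then immediately plated with a range of compound concentrations. Giant cell formation was scored microscopically after 4 days at 37 °C. Cytostatic activity was tested in parallel in uninfected CEM cells.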

[30] = tested on: Human immunodeficiency virus 2; test: Antiviral activity against HIV2 infected in human CEM cells assessed as inhibition of virus-induced cytopathic effect after 4 days; assay type: functional, organism-based; conditions: Human immunodeficiency virus 2, CCRF-CEM, 96 h; how it was run: as §5
[31] = Inhibition of beta-hematin formation assessed as Ferriprotoporphyrin IX biomineralisation at 1 mg/ml after 24 hrs; assay type: functional
How it was run: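 Hemin chloride (0.5 mg/ml in DMSO) mixed with 0.5 M sodium acetate buffer pH 4.4 and drug or solvent control, incubated 37 °C for 24 h. Pellet washed with DMSO to remove unreacted hemin, dissolved in 0.1 N NaOH, absorbance read at 405 nm; percent inhibition relative to control. Highest concentration tested 1 mg/ml.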

| SMILES | IC50 (Plasmodium falciparum [1]) | IC50 (Plasmodium falciparum [2]) | Ratio IC50 (Plasmodium falciparum [3]) | CC50 (MDCK) | MCC [4] | Ratio CC50/IC50 [5] | MCC [6] | EC50 (Human respirovirus 3) | EC50 [7] | EC50 (Sindbis virus) | EC50 (Coxsackievirus B4 [8]) | EC50 (Punta Toro virus) | EC50 (Human alphaherpesvirus 1 [9]) | EC50 (Human alphaherpesvirus 2) | EC50 [10] | EC50 (Human alphaherpesvirus 1 [11]) | MCC [12] | MCC [13] | EC50 [14] | EC50 (Coxsackievirus B4 [15]) | other results |
| --- | --- | --- | --- | --- | --- | --- | --- | --- | --- | --- | --- | --- | --- | --- | --- | --- | --- | --- | --- | --- | --- |
| CCOC(=O)c1c(C)nc(NCCCNc2ccnc3cc(Cl)ccc23)nc1C | 63.1 nM | 161 nM | 2.548 | 58.2 µM | 20 µM | 361.89 | > 100 µM | > 100 µM | > 100 µM | > 100 µM | > 100 µM | > 100 µM | > 100 µM | > 100 µM | > 100 µM | > 100 µM | ≥ 100 µM | > 100 µM | > 100 µM | > 100 µM | EC50 [16]: > 100 µM; EC50 (Influenza A virus [17]): > 4000 nM; EC50 (Influenza A virus [18]): > 4000 nM; EC50 (Influenza B virus [19]): > 4000 nM; EC50 (Influenza A virus [20]): > 4000 nM; EC50 (Influenza A virus [21]): > 4000 nM; EC50 (Influenza B virus [22]): > 4000 nM; EC50 (Human betaherpesvirus 5 [23]): 8.94 µM; EC50 (Human betaherpesvirus 5 [24]): 8.18 µM; CC50 (HeLa): 17.5 µM; EC50 (Human alphaherpesvirus 3 [25]): 9.62 µM; EC50 (Human alphaherpesvirus 3 [26]): > 20 µM; CC50 [27]: > 100 µM; EC50 [28]: > 100 µM; EC50 (Felid alphaherpesvirus 1): > 100 µM; EC50 [29]: > 2000 nM; EC50 [30]: > 2000 nM; inhibition [31]: 66% |
| CCOC(=O)c1c(C)nc(NCCCNc2ccnc3cc(Cl)ccc23)nc1-c1ccccc1 | 248 nM | 52.2 nM | 0.21 | 0.8 µM | 0.8 µM | 15.33 | 100 µM | > 20 µM | > 20 µM | > 20 µM | > 20 µM | > 20 µM | > 100 µM | > 100 µM | > 100 µM | > 100 µM | > 20 µM | > 100 µM | > 100 µM | > 100 µM | EC50 [16]: > 100 µM; EC50 (Influenza A virus [17]): > 160 nM; EC50 (Influenza A virus [18]): > 160 nM; EC50 (Influenza B virus [19]): > 160 nM; EC50 (Influenza A virus [20]): > 160 nM; EC50 (Influenza A virus [21]): > 160 nM; EC50 (Influenza B virus [22]): > 160 nM; EC50 (Human betaherpesvirus 5 [23]): 4 µM; EC50 (Human betaherpesvirus 5 [24]): 4 µM; CC50 (HeLa): 7.07 µM; EC50 (Human alphaherpesvirus 3 [25]): > 4 µM; EC50 (Human alphaherpesvirus 3 [26]): > 20 µM; CC50 [27]: 15.9 µM; EC50 [28]: > 4 µM; EC50 (Felid alphaherpesvirus 1): > 4 µM; EC50 [29]: > 2000 nM; EC50 [30]: > 2000 nM; inhibition [31]: 100% |
